Measurements: ChEMBL document CHEMBL3826951, “Discovery of Benzocycloalkane Derivatives Efficiently Blocking Bacterial Virulence for the Treatment of Methicillin-Resistant S. aureus (MRSA) Infections by Targeting Diapophytoene Desaturase (CrtN)” (J Med Chem, 2016)
Active and inactive are the calls of the source. The rule behind the calls is not given here.

Experiments:
Staphylococcus aureus [1] = experiment: (§1) Attenuation of methicillin-resistant Staphylococcus aureus Mu 50 virulence in BALB/c mouse systemic infection model assessed as decrease in bacterial survival in kidney at 50 mg/kg, ip administered every 12 hrs for 108 hrs followed by bacterial challenge after first 12 hrs of compound dosing measured 5 days post infection; assay type: functional; conditions: Mu50
Procedure, shortened: (§2)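 Female BALB/c mice, 6-8 weeks old. Dosed ip every 12 h for 108 h. Challenged with 100 µL at 12 h: 1.6 × 10^8 CFU Mu50 or 4 × 10^7 CFU USA400 MW2. Sacrificed 5 days post-infection. Livers and kidneys homogenised in PBS/0.1% Triton X-100, serially plated on TSA, CFU counted; two-tailed Mann-Whitney.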

Staphylococcus aureus [2] = experiment: as §1, with “liver” for “kidney”; assay type: functional; conditions: Mu50; procedure, shortened: as §2
Staphylococcus aureus [3] = experiment: as §1, with “USA400 MW2” for “Mu 50”, “burden” for “survival”, “liver” for “kidney”, “200” for “50”; assay type: functional; procedure, shortened: as §2
Staphylococcus aureus [4] = experiment: as §1, with “USA400 MW2” for “Mu 50”, “burden” for “survival”, “liver” for “kidney”; assay type: functional; procedure, shortened: as §2
Staphylococcus aureus [5] = experiment: as §1, with “in liver” for “in kidney”, “at 200” for “at 50”; assay type: functional, Mu50; procedure, shortened: as §2
[6] = target: T1, 4,4'-diapophytoene synthase (Staphylococcus aureus, UniProt A9JQL9); experiment: Inhibition of Staphylococcus aureus ATCC 27659 full length His-tagged dehydrosqualene synthase expressed in Escherichia coli BL21 (DE3) cells assessed as reduction in staphyloxanthin pigment formation after 72 hrs by spectrophotometric analysis
T1 sequence (A9JQL9 whole entry): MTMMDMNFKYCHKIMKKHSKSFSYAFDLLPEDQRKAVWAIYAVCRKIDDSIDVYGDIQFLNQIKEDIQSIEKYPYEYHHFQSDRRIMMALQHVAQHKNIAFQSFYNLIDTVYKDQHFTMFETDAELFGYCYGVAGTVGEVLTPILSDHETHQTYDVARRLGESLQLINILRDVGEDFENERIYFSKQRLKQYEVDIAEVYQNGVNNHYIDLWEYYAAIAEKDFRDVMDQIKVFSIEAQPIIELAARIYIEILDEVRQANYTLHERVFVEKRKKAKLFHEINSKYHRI

Staphylococcus aureus [7] = experiment: as §1, with “at 200” for “at 50”; assay type: functional, Mu50; procedure, shortened: as §2

Structure (SMILES): O=P([O-])([O-])C(CCCc1cccc(Oc2ccccc2)c1)S(=O)(=O)[O-].[K+].[K+].[K+] (configuration not stated)
- Activity (Staphylococcus aureus [1]): inactive
- Activity (Staphylococcus aureus [2]): Active
- Activity (Staphylococcus aureus [3]): 1.59 log10CFU
- Activity (Staphylococcus aureus [4]): inactive
- Activity (Staphylococcus aureus [5]): 2.84 log10CFU
- IC50 [6]: 83.4 nM
- Activity (Staphylococcus aureus [7]): 0.3 log10CFU
